Results published in ChEMBL document CHEMBL2157875, “Design, synthesis and in vitro evaluation of a series of α-substituted phenylpropanoic acid PPARγ agonists to further investigate the stereochemistry-activity relationship” (Bioorg Med Chem, 2012).

Experiments:
Type in all cases: cell-based
HEK293 = experiment: Selectivity ratio of EC50 for human PPARalpha expressed in human HEK293 cells to EC50 for human PPARgamma expressed in human HEK293 cells
[1] = molecular target: PPAR delta/gamma (Homo sapiens) (UniProt P37231+Q03181); experiment: Selectivity ratio of EC50 for human PPARdelta expressed in human HEK293 cells to EC50 for human PPARgamma expressed in human HEK293 cells
[2] = molecular target: T1, Peroxisome proliferator-activated receptor alpha (Homo sapiens, UniProt Q07869); experiment: Transactivation of human PPARalpha expressed in human HEK293 cells after 16 to 20 hrs by dual luciferase beta-galactosidase reporter gene assay
T1 sequence (Q07869 whole entry): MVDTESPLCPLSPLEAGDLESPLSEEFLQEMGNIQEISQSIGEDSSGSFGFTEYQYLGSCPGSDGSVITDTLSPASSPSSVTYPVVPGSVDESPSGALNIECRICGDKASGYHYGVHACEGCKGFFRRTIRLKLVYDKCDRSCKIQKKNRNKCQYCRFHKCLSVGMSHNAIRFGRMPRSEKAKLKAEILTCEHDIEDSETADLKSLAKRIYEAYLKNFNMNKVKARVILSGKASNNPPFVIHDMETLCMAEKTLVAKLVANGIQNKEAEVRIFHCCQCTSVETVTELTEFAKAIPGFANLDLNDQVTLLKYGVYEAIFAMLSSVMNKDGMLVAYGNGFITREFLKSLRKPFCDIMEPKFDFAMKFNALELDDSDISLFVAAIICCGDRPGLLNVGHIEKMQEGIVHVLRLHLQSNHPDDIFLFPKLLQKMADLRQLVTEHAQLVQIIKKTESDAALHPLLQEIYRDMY
How it was run: (§1)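 HEK293 cells were grown in DMEM with 5% FBS and antibiotic-antimycotic at 37 °C in 5% CO2. They were co-transfected by calcium phosphate with 50 ng reporter, 20 ng pCMX-β-galactosidase and 15 ng of each receptor plasmid, made up to 150 ng with pGEM carrier. Ligands were added 8 h later and cells harvested about 16–20 h after. Luciferase was normalized to β-galactosidase; means of triplicates.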

[3] = molecular target: T2, Peroxisome proliferator-activated receptor gamma (Homo sapiens) (UniProt P37231); experiment: Transactivation of human PPARgamma expressed in human HEK293 cells assessed as concentration required for maximum activity after 16 to 20 hrs by dual luciferase beta-galactosidase reporter gene assay; how it was run: as §1
T2 sequence (whole entry): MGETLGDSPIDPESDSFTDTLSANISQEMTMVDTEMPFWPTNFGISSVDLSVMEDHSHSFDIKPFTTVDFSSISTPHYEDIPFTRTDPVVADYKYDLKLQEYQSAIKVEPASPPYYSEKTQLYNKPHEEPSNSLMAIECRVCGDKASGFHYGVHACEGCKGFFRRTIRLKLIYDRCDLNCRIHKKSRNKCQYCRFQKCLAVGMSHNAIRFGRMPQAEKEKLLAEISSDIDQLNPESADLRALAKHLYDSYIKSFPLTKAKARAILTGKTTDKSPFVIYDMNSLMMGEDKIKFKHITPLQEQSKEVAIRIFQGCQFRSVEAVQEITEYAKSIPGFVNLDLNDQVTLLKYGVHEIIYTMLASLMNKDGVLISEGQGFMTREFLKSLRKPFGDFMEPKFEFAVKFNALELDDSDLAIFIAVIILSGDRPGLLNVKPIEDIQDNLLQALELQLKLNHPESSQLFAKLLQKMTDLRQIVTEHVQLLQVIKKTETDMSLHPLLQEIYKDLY

[4] = molecular target: T3, Peroxisome proliferator-activated receptor gamma (Homo sapiens, UniProt P37231); experiment: Transactivation of human PPARgamma expressed in human HEK293 cells after 16 to 20 hrs by dual luciferase beta-galactosidase reporter gene assay; how it was run: as §1
T3 sequence (P37231 whole entry): T2 sequence (whole entry)

[5] = molecular target: T4, Peroxisome proliferator-activated receptor delta (Homo sapiens, UniProt Q03181); experiment: Transactivation of human PPARdelta expressed in human HEK293 cells after 16 to 20 hrs by dual luciferase beta-galactosidase reporter gene assay
T4 sequence (Q03181 whole entry): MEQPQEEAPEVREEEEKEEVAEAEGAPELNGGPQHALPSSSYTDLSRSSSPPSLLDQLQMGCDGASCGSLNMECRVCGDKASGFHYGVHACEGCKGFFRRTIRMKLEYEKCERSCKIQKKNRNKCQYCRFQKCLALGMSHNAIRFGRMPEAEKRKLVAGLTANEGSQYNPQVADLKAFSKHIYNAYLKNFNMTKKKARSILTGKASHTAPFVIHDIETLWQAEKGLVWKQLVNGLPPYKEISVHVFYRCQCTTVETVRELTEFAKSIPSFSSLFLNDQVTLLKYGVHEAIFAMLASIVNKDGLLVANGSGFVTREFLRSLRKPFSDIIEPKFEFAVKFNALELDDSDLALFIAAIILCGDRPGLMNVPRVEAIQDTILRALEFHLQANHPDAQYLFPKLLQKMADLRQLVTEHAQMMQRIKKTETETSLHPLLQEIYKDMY
How it was run: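 HEK293 cells grown in DMEM with 5% FBS and antibiotic-antimycotic at 37 °C, 5% CO₂. Calcium phosphate cotransfection per well of 50 ng reporter, 20 ng pCMX-β-galactosidase, 15 ng receptor expression plasmid, pGEM carrier to 150 ng. Ligands added 8 h post-transfection, cells harvested ~16–20 h later. Luciferase normalised to β-galactosidase; means of triplicates.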

Ratio EC50 [1]	EC50 [2] [µM]	Activity [3] [µM]	EC50 [4] [µM]	EC50 [5] [µM]	SMILES	Ratio EC50 (HEK293)
240	–	1	0.022	–	CCCOc1ccc(C[C@H](CC2CCCCC2)C(=O)O)cc1CNC(=O)c1ccc(C23CC4CC(CC(C4)C2)C3)cc1	240
–	–	–	–	0.13	CCCOc1ccc(C[C@H](CC)C(=O)O)cc1CNC(=O)c1ccc(C23CC4CC(CC(C4)C2)C3)cc1	–

More lines, now with the values behind:

SMILES	Ratio EC50 [1]	EC50 [2] [µM]	Activity [3] [µM]	EC50 [4] [µM]	EC50 [5] [µM]	Ratio EC50 (HEK293)
CCCOc1ccc(C[C@@H](CCc2ccccc2)C(=O)O)cc1CNC(=O)c1ccc(C23CC4CC(CC(C4)C2)C3)cc1	50	1.76	1	0.034	–	50
CCCOc1ccc(C[C@@H](CC2CCCCC2)C(=O)O)cc1CNC(=O)c1ccc(C23CC4CC(CC(C4)C2)C3)cc1	240	–	1	0.012	–	240
CCCOc1ccc(C[C@H](CCc2ccccc2)C(=O)O)cc1CNC(=O)c1ccc(C23CC4CC(CC(C4)C2)C3)cc1	50	0.77	0.05	0.0092	–	50
